Measured values taken from PMC10249145 (Cardiovascular & hematological agents in medicinal chemistry, 2023).

Assays:
human plasma kallikrein [1] = test: Inhibition of plasma kallikrein, chromogenic substrate hydrolysis assay; assay type: biochemical; details: ratio of IC50 values
Summary of the method: (§1)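 Human plasma kallikrein was used at about 3 nM with Spectrozyme PK at 100 μM (in-well, set from KM), in pH 7.4 Tris-HCl with NaCl, CaCl2, PEG8000 and Tween80. Residual activity was measured at several test compound concentrations; IC50 was fitted by logistic equation where inhibition was concentration-dependent.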

human plasma kallikrein [2] = target: human plasma kallikrein (Homo sapiens, UniProt P03952); test: as above; assay type: biochemical
Summary of the method: as §1

human plasma = test: Activated partial thromboplastin time; assay type: biochemical; details: normal human plasma, ellagic acid APTT reagent
Summary of the method: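 Citrated pooled normal human plasma was mixed with test compound (solutions of 0–983 μM as added) and prewarmed ellagic acid APTT reagent (0.2%). After 4 min at 37 °C, clotting was started with prewarmed 25 mM CaCl2 and the clotting time was read on a fibrometer. The concentration giving a 1.5-fold increase in APTT was derived. Values are means of three experiments.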

FVIIa/tissue factor = target: T1, FVIIa/tissue factor (Homo sapiens, UniProt P08709); test: Inhibition of FVIIa/tissue factor, chromogenic substrate hydrolysis assay; assay type: biochemical
T1 sequence (P08709 61-466): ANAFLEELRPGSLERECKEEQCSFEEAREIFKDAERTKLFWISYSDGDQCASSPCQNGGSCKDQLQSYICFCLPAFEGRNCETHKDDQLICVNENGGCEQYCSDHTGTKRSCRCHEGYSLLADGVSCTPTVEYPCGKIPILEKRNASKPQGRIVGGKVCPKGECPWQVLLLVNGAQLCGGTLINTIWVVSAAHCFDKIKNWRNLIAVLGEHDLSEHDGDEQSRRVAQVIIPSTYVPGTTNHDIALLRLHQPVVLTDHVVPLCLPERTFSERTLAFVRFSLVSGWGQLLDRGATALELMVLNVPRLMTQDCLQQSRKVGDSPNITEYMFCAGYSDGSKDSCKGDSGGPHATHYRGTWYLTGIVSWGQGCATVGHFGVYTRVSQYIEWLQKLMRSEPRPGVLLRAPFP
Summary of the method: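 FVIIa/tissue factor: enzyme about 8 nM with Spectrozyme VIIa at 1000 μM in-well, chosen from KM. Buffer was pH 7.4 Tris-HCl with NaCl, 2.5 mM CaCl2, 0.1% PEG8000 and 0.02% Tween80. Residual chromogenic activity was measured at several test compound concentrations, and a logistic fit gave IC50 where inhibition was concentration-dependent.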

human plasmin [3] = target: human plasmin (Homo sapiens, UniProt P00747); test: Inhibition of plasmin, chromogenic substrate hydrolysis assay; assay type: biochemical
Summary of the method: (§2)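 Human plasmin at about 20 nM with Spectrozyme PL at 50 μM in-well (set from KM), in pH 7.4 Tris-HCl with NaCl, 2.5 mM CaCl2, 0.1% PEG8000 and 0.02% Tween80. Residual activity was measured at several test compound concentrations, and a logistic fit gave IC50, efficacy and Hill slope.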

human plasmin [4] = test: as above; assay type: biochemical; details: ratio of IC50 values
Summary of the method: as §2

human FXIIa [5] = target: T2, human FXIIa (Homo sapiens, UniProt P00748); test: Affinity to human FXIIa by intrinsic tryptophan fluorescence spectroscopy; assay type: binding
T2 sequence (P00748 20-615): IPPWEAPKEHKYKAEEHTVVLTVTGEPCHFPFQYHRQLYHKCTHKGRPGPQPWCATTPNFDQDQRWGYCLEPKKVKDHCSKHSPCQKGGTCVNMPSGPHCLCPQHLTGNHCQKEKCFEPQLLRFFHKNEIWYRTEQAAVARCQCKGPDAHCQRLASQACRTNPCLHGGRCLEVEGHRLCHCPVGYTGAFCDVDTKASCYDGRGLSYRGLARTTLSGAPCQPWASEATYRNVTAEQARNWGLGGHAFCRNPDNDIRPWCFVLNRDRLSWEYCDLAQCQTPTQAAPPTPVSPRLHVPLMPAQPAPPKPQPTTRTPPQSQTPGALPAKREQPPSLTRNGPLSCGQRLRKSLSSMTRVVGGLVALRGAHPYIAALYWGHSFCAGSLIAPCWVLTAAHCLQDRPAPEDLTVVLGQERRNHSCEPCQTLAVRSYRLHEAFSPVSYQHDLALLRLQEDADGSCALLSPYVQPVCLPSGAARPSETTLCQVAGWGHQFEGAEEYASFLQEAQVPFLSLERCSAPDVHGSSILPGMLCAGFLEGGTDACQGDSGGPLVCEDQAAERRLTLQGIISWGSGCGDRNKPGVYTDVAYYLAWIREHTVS
Summary of the method: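 Test compound (100 μM) was titrated into human FXIIa (350 nM) in 50 mM Tris-HCl pH 7.4 with 150 mM NaCl and 0.1% PEG8000 at 37 °C. Intrinsic tryptophan fluorescence was read at λem 348 nm (λex 280 nm). The fluorescence change was fitted to a quadratic equilibrium binding equation to give Kd.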

human FXIIa [6] = target: T2, human FXIIa; test: Direct inhibition of human FXIIa, chromogenic substrate hydrolysis assay; assay type: biochemical; details: human FXIIa, pH 7.4, 37 °C; ± 1 S.E.
Summary of the method: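 Human FXIIa (stock 200 nM) was preincubated for 5 min with test compound or vehicle in Tris-HCl pH 7.4 with NaCl, 2.5 mM CaCl2, 0.1% PEG8000 and 0.02% Tween80 at 37 °C. Spectrozyme FXIIa (stock 5 mM) was then added. Twelve in-well concentrations (500–0.0025 μM) were tested. Residual activity was taken from the initial A405 rate, and a logistic fit gave IC50, efficacy and Hill slope (±1 S.E.).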

Sequence of human plasmin (Homo sapiens, UniProt P00747) (P00747 97-810): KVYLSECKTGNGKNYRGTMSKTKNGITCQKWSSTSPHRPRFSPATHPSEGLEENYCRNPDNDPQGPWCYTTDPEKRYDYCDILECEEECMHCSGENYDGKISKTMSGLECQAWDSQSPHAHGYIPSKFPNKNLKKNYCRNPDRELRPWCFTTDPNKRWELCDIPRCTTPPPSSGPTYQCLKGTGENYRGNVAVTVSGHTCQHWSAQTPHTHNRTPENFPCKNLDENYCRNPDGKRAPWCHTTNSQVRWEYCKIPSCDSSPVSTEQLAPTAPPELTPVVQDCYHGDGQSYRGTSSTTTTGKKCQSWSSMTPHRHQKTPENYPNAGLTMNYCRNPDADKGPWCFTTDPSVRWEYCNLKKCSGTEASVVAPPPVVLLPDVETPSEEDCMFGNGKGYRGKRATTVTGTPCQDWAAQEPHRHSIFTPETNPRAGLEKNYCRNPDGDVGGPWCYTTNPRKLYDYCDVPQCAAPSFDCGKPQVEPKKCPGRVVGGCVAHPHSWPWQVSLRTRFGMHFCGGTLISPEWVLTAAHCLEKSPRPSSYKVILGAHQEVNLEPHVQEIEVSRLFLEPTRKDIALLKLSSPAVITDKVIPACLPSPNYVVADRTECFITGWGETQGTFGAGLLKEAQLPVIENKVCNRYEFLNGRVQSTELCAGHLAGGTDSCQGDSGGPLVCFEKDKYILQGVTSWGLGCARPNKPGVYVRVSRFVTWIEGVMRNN
Sequence of human plasma kallikrein (Homo sapiens, UniProt P03952) (P03952 20-638): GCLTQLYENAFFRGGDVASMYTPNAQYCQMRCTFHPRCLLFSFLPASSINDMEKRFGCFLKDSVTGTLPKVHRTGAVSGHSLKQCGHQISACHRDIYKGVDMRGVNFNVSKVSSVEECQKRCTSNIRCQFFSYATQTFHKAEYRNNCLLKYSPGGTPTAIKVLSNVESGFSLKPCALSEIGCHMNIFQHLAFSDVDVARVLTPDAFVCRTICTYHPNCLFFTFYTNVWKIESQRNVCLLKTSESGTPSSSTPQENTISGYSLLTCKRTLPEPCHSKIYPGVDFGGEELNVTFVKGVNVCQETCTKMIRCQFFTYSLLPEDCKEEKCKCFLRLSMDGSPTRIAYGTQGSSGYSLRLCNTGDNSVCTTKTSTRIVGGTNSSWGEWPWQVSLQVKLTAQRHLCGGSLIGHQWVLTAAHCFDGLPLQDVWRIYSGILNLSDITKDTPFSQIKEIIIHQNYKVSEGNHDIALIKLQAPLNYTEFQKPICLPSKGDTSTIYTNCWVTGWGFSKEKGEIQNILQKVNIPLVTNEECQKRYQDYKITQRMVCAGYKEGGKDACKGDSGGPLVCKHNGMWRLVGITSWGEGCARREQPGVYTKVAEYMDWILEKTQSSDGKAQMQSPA

SMILES: COC(=O)c1nc(N)n(C(=O)c2ccc(C(C)(C)C)cc2)n1 [Inhibitor 1, Methyl 5-amino-1-(4-(tert-butyl)benzoyl)-1H-1,2,4-triazole-3-carboxylate]
- selectivity to FXIIa over plasma kallikrein (human plasma kallikrein [1]): at least 4545 fold
- IC50 (human plasma kallikrein [2]): > 500 µM
- APTT (EC×1.5), concentration required to increase APTT by 1.5-fold (human plasma): ~340 µM
- APTT (EC×1.5), concentration required to increase APTT by 1.5-fold (human plasma; listed as 1): ~ 340 μM
- IC50 (FVIIa/tissue factor): > 1000 µM
- IC50 (human plasmin [3]): 83.2 ± 37 µM
- DeltaY (efficacy of inhibition) (human plasmin [3]; Plasmin): 25 ± 12%
- HS (Hill slope) (human plasmin [3]; Plasmin): 1.4 ± 1.6
- selectivity index to human FXIIa over plasmin (human plasmin [4]): 756 fold
- Kd (human FXIIa [5]): 0.98 ± 0.13 µM
- HS (Hill slope) (human FXIIa [6]): 1.7 ± 0.4
